Results on 8 compounds are retold here after ChEMBL document CHEMBL1126988, “Quinolone antibacterials containing the new 7-[3-(1-aminoethyl)-1- pyrrolidinyl] side chain: the effects of the 1-aminoethyl moiety and its stereochemical configurations on potency and in vivo efficacy” (J Med Chem, 1993).

What all share (type): functional
Test [1] concerns Streptococcus pyogenes. The test is described as follows: Compounds were evaluated in vivo for antibacterial activity for mouse protection against Streptococcus pyogenes C 203 after oral administration. To be noted: for ED50: Streptococcus pyogenes, C 203, po, read-out: PD50.
In another test the test system is Providencia rettgeri. Put plainly: Minimum inhibitory concentration was evaluated in vitro against Providencia rettgeri M1771. The gist of the method: (§1)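 Standard microtitration broth assay against a panel of 10 Gram-positive and Gram-negative organisms. MIC read in µg/mL and averaged over multiple experiments.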
Another test has as its system Klebsiella pneumoniae. Put plainly: Minimum inhibitory concentration was evaluated in vitro against Klebsiella pneumoniae MGH2. The gist of the method: as §1
Test [2] concerns Staphylococcus aureus. Put plainly: Minimum inhibitory concentration was evaluated in vitro against Staphylococcus aureus H 228. The method in brief: as §1
Another test relates to Escherichia coli. The test is described as follows: Antibacterial activity in vitro against Escherichia coli Vogel. The gist of the method: as §1
For test [3], the system named is Streptococcus pyogenes. The test is described as follows: Antibacterial activity measured as mouse protection against Streptococcus pyogenes C 203 after subcutaneous administration. Conditions: for ED50: Streptococcus pyogenes, C 203, sc, read-out: PD50.
Test [4] relates to Staphylococcus aureus. The test is described as follows: Minimum inhibitory concentration was evaluated in vitro against Staphylococcus aureus UC 76. The gist of the method:
as §1

A further test concerns Pseudomonas aeruginosa. The test is described as follows: Minimum inhibitory concentration was evaluated in vitro against Pseudomonas aeruginosa UI-18. The gist of the method:
as §1

The test system of the next test is Enterococcus faecalis. Put plainly: Minimum inhibitory concentration was evaluated in vitro against Enterococcus faecalis MGH-2. The method in brief: as §1
In a further test the test system is Streptococcus pneumoniae. The test is described as follows: Minimum inhibitory concentration was evaluated in vitro against Streptococcus pneumoniae SV-1. The gist of the method: as §1
Test [5] relates to Streptococcus pyogenes. The test is described as follows: Minimum inhibitory concentration was evaluated in vitro against Streptococcus pyogenes C 203. The gist of the method: as §1
Another test concerns Enterobacter cloacae. Put plainly: Minimum inhibitory concentration in vitro against Enterobacter cloacae MA 2646.
[6] abbreviates: Escherichia coli, read-out: MIC.
Where [7] appears, read: Providencia rettgeri, read-out: MIC.
Setting [8] is: Klebsiella pneumoniae, read-out: MIC.
The mark [9] stands for this setting: Staphylococcus aureus, read-out: MIC.
[10] abbreviates: Pseudomonas aeruginosa, read-out: MIC.
Where [11] appears, read: Enterococcus faecalis, read-out: MIC.
The mark [12] stands for this setting: Streptococcus pneumoniae, read-out: MIC.
Where [13] appears, read: Streptococcus pyogenes, read-out: MIC.
Setting [14] is: Enterobacter cloacae, read-out: MIC.

Each structure is given as a SMILES string. ≈ marks a conversion by molar mass, not a printed value.

`CCN[C@@H](C)[C@@H]1CCN(c2c(F)c(N)c3c(=O)c(C(=O)O)cn(C4CC4)c3c2F)C1` (stereo in doubt; 32H-S,S): the results for the PD50 with Streptococcus pyogenes [1] and in the test on Streptococcus pyogenes [3] were 13 mg/kg and 9 mg/kg, respectively. Besides, the MIC amounted to 1.6 µg/mL (≈ 3.81 µM) with Providencia rettgeri; 0.4 µg/mL (≈ 0.951 µM) with Klebsiella pneumoniae; 0.1 µg/mL (≈ 0.238 µM) in the test on Staphylococcus aureus [2]; 0.2 µg/mL (≈ 0.476 µM) in the test with Escherichia coli (setting [6]); 0.05 µg/mL (≈ 0.119 µM) against Staphylococcus aureus [4]; 3.1 µg/mL (≈ 7.37 µM) in the test with Pseudomonas aeruginosa. Further, the MIC was 0.2 µg/mL (≈ 0.476 µM) in the test with Enterococcus faecalis, 0.05 µg/mL (≈ 0.119 µM) in the test on Streptococcus pneumoniae, 0.2 µg/mL (≈ 0.476 µM) in the test with Streptococcus pyogenes [5] and 0.4 µg/mL (≈ 0.951 µM) in the test on Enterobacter cloacae.

`CN[C@@H](C)[C@H]1CCN(c2c(F)c(N)c3c(=O)c(C(=O)O)cn(C4CC4)c3c2F)C1`: the minimum inhibitory concentration (MIC) was found to be 1.6 µg/mL (≈ 3.94 µM) with Providencia rettgeri (setting [7]); 0.8 µg/mL (≈ 1.97 µM) with Klebsiella pneumoniae (setting [8]); 0.8 µg/mL (≈ 1.97 µM) with Staphylococcus aureus [2] (setting [9]); 0.4 µg/mL (≈ 0.984 µM) in the test on Escherichia coli (setting [6]); 0.4 µg/mL (≈ 0.984 µM) in the test on Staphylococcus aureus [4] (setting [9]); 3.1 µg/mL (≈ 7.63 µM) in the test with Pseudomonas aeruginosa (setting [10]). In addition, the minimum inhibitory concentration (MIC) came to 1.6 µg/mL (≈ 3.94 µM) in the test with Enterococcus faecalis (setting [11]), 0.8 µg/mL (≈ 1.97 µM) with Streptococcus pneumoniae (setting [12]), 1.6 µg/mL (≈ 3.94 µM) in the test on Streptococcus pyogenes [5] (setting [13]) and 0.4 µg/mL (≈ 0.984 µM) in the test on Enterobacter cloacae (setting [14]).

Consider `CCNCC1CCN(c2c(F)cc3c(=O)c(C(=O)O)cn(C4CC4)c3c2OC)C1` (stereo unspecified), for which the ED50 with Streptococcus pyogenes [1] is 4 mg/kg; in the test on Streptococcus pyogenes [3] it was 0.4 mg/kg. For the same compound, the minimal inhibitory concentration (MIC) with Providencia rettgeri (setting [7]) amounted to 0.4 µg/mL (≈ 0.991 µM); in the test on Klebsiella pneumoniae (setting [8]), 0.2 µg/mL (≈ 0.496 µM); with Staphylococcus aureus [2] (setting [9]), 0.025 µg/mL (≈ 0.062 µM); in the test on Escherichia coli (setting [6]), 0.1 µg/mL (≈ 0.248 µM); with Staphylococcus aureus [4] (setting [9]) it was 0.006 µg/mL (≈ 0.0149 µM); with Pseudomonas aeruginosa (setting [10]), 1.6 µg/mL (≈ 3.97 µM). In addition, the MIC was found to be 0.05 µg/mL (≈ 0.124 µM) in the test on Enterococcus faecalis (setting [11]), 0.013 µg/mL (≈ 0.0322 µM) in the test on Streptococcus pneumoniae (setting [12]), 0.013 µg/mL (≈ 0.0322 µM) in the test with Streptococcus pyogenes [5] (setting [13]) and 0.1 µg/mL (≈ 0.248 µM) in the test on Enterobacter cloacae (setting [14]).

In the case of `C[C@H](N)[C@H]1CCN(c2c(F)c(N)c3c(=O)c(C(=O)O)cn(C4CC4)c3c2F)C1` (stereo in doubt; 32F-S,R), the PD50 in the test with Streptococcus pyogenes [1] was found to be 14 mg/kg; in the test on Streptococcus pyogenes [3], 4 mg/kg. For the same compound, the minimal inhibitory concentration (MIC) was found to be 0.2 µg/mL (≈ 0.51 µM) against Providencia rettgeri; 0.1 µg/mL (≈ 0.255 µM) in the test on Klebsiella pneumoniae; 0.025 µg/mL (≈ 0.0637 µM) in the test on Staphylococcus aureus [2]; 0.05 µg/mL (≈ 0.127 µM) with Escherichia coli; 0.006 µg/mL (≈ 0.0153 µM) in the test with Staphylococcus aureus [4]; 0.8 µg/mL (≈ 2.04 µM) in the test on Pseudomonas aeruginosa. In addition, the minimal inhibitory concentration (MIC) against Enterococcus faecalis came out at 0.05 µg/mL (≈ 0.127 µM); with Streptococcus pneumoniae, 0.013 µg/mL (≈ 0.0331 µM); with Streptococcus pyogenes [5], 0.013 µg/mL (≈ 0.0331 µM); against Enterobacter cloacae it was 0.1 µg/mL (≈ 0.255 µM).

Turning to `CCN[C@H](C)[C@@H]1CCN(c2c(F)cc3c(=O)c(C(=O)O)cn(C4CC4)c3c2OC)C1`, the ED50 in the test with Streptococcus pyogenes [1] is 3 mg/kg. In addition, the minimal inhibitory concentration (MIC) was found to be 0.8 µg/mL (≈ 1.92 µM) in the test on Providencia rettgeri (setting [7]); 0.4 µg/mL (≈ 0.958 µM) in the test on Klebsiella pneumoniae (setting [8]); 0.013 µg/mL (≈ 0.0311 µM) with Staphylococcus aureus [2] (setting [9]); 0.2 µg/mL (≈ 0.479 µM) in the test on Escherichia coli (setting [6]); 0.003 µg/mL (≈ 0.00719 µM) with Staphylococcus aureus [4] (setting [9]); 3.1 µg/mL (≈ 7.43 µM) in the test on Pseudomonas aeruginosa (setting [10]). Also, the MIC was found to be 0.013 µg/mL (≈ 0.0311 µM) in the test with Enterococcus faecalis (setting [11]), 0.003 µg/mL (≈ 0.00719 µM) in the test on Streptococcus pneumoniae (setting [12]), 0.003 µg/mL (≈ 0.00719 µM) in the test on Streptococcus pyogenes [5] (setting [13]) and 0.2 µg/mL (≈ 0.479 µM) in the test on Enterobacter cloacae (setting [14]).

`CCN[C@H](C)[C@H]1CCN(c2cc3c(cc2F)c(=O)c(C(=O)O)cn3C2CC2)C1` (mixture of isomers; form 1): the minimal inhibitory concentration (MIC) with Providencia rettgeri is 1.6 µg/mL; against Klebsiella pneumoniae, 0.8 µg/mL; against Staphylococcus aureus [2] it was 0.4 µg/mL; in the test on Escherichia coli, 0.4 µg/mL; in the test with Staphylococcus aureus [4], 0.2 µg/mL; with Pseudomonas aeruginosa, 6.3 µg/mL. For the same compound, the MIC with Enterococcus faecalis came to 0.4 µg/mL; with Streptococcus pneumoniae it was 0.2 µg/mL; in the test on Streptococcus pyogenes [5], 0.2 µg/mL; against Enterobacter cloacae, 0.4 µg/mL.

For `CC(N)C1CCN(c2cc3c(c(N)c2F)c(=O)c(C(=O)O)cn3C2CC2)C1` (mixture of isomers), the ED50 stood at 18 mg/kg in the test on Streptococcus pyogenes [1] and 4 mg/kg with Streptococcus pyogenes [3]. For the same compound, the MIC in the test with Providencia rettgeri (setting [7]) came out at 0.1 µg/mL; in the test on Klebsiella pneumoniae (setting [8]), 0.05 µg/mL; in the test on Staphylococcus aureus [2] (setting [9]), 0.05 µg/mL; in the test with Escherichia coli (setting [6]), 0.025 µg/mL; in the test with Staphylococcus aureus [4] (setting [9]), 0.003 µg/mL; in the test on Pseudomonas aeruginosa (setting [10]) it was 0.4 µg/mL. Moreover, the MIC in the test on Enterococcus faecalis (setting [11]) came to 0.013 µg/mL; in the test on Streptococcus pneumoniae (setting [12]), 0.003 µg/mL; in the test on Streptococcus pyogenes [5] (setting [13]), 0.003 µg/mL; with Enterobacter cloacae (setting [14]) it was 0.025 µg/mL.

In the case of `CC(N)C1CCN(c2c(F)cc3c(=O)c(C(=O)O)cn(C4CC4)c3c2C(F)(F)F)C1` (stereo in doubt; 36F-R,R), the PD50 was determined as 3 mg/kg in the test with Streptococcus pyogenes [1] and 2 mg/kg in the test on Streptococcus pyogenes [3]. Moreover, the MIC in the test with Providencia rettgeri (setting [7]) was 0.8 µg/mL (≈ 1.87 µM); against Klebsiella pneumoniae, 0.8 µg/mL (≈ 1.87 µM); in the test with Staphylococcus aureus [2], 0.1 µg/mL (≈ 0.234 µM); in the test with Escherichia coli it was 0.8 µg/mL (≈ 1.87 µM); in the test with Staphylococcus aureus [4], 0.025 µg/mL (≈ 0.0585 µM); with Pseudomonas aeruginosa, 6.3 µg/mL (≈ 14.7 µM). In addition, the minimum inhibitory concentration (MIC) turned out to be 0.2 µg/mL (≈ 0.468 µM) with Enterococcus faecalis, 0.1 µg/mL (≈ 0.234 µM) in the test on Streptococcus pneumoniae, 0.1 µg/mL (≈ 0.234 µM) against Streptococcus pyogenes [5] and 0.4 µg/mL (≈ 0.936 µM) in the test on Enterobacter cloacae (setting [14]).
